Laboratory results taken from ChEMBL document CHEMBL1127779, “Stereospecific synthesis of peptidyl alpha-keto amides as inhibitors of calpain” (J Med Chem, 1994).
pKi: −log10 of the molar value. ≈ marks a conversion by molar mass, not a printed value. Non-standard residues stand in square brackets, D forms with d. Residues, ends and D or L forms follow the SMILES beside them. ξ: configuration not given here. *: point of attachment. Cbz = O=C(OCc1ccccc1)*; ξNva = CCCC(N)C(=O)O

Experiments:
[1] = Tested for solubility of the compound; type: ADME; settings: read-out: S
Method in brief: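 The DMA stock was diluted in 0.9% saline to 3% DMA (inhibitor ≤0.9 mg/mL) and brought to pH 2.75 with 0.1 N HCl. It was sonicated 5 min, held 15 min at room temperature and centrifuged 5 min at 16500g. Supernatant concentration came from C4 reverse-phase HPLC (60 °C, 210 nm) peak area, calibrated against standards in acetonitrile.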

[2] = target: T1, Calpain-2 catalytic subunit (Bos taurus, UniProt Q27971); test: Tested for inhibitory activity on bovine calpain 2 from heart
T1 sequence (Q27971 whole entry): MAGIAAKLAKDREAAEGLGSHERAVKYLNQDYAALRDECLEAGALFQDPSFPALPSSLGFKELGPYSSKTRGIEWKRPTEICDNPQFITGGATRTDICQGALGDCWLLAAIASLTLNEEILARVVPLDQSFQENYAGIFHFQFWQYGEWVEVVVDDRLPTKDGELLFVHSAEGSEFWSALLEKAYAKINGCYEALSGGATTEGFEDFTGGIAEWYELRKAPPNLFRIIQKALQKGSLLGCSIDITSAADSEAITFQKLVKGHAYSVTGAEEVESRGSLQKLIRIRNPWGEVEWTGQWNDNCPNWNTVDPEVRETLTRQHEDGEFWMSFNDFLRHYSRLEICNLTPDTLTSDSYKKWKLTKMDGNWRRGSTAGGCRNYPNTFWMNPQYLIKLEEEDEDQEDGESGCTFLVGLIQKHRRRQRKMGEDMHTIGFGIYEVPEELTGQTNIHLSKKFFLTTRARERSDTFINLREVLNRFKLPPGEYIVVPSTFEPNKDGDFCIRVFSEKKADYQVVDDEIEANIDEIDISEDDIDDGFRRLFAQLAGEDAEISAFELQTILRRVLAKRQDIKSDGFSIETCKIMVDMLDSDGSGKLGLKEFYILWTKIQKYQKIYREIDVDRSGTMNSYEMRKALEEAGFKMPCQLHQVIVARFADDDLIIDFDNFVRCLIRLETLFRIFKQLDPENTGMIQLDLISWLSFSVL

Row | Compound | solubility [1] [µg/mL] | pKi [2]
1 | CCS(=O)(=O)CCNC(=O)C(=O)[C@@H](Cc1ccccc1)NC(=O)[C@H](CC(C)C)NC(=O)OCc1ccccc1 | 730 (≈ 1300 µM) | –
2 | CCCC(NC(=O)[C@H](CC(C)C)NC(=O)OCc1ccccc1)C(=O)NCC (stereo partly drawn) (Cbz-Leu-[ξNva]-NHEt) | – | 7.30
